The values that follow come from ChEMBL document CHEMBL3792331, “Identification and synthesis of potent and selective pyridyl-isoxazole based agonists of sphingosine-1-phosphate 1 (S1P1)” (Bioorg Med Chem Lett, 2016).

One data set concerns Plasma. Kind of data set: Ratio of plasma concentration Lewis rat at 1 mg/kg, po after 4 hrs to plasma concentration Lewis rat at 1 mg/kg, po after 24 hrs. The conditions noted are these: in vivo. In kind it is ADME, organism-based. The method in brief:
(§1)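 Lewis rats given 1.0 mg/kg orally as solution or suspension in vehicle. Plasma drug concentration measured in blood drawn at 4 h and 24 h; 4 h/24 h ratio taken from these values.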

A short description of data set [1]: Plasma concentration Lewis rat at 1 mg/kg, po after 4 hrs. It counts as ADME, organism-based. The essentials: as §1
The test system of data set [2] is Rattus norvegicus. Kind of data set: Reduction in circulating lymphocytes in Lewis rat at 1 mg/kg, po after 24 hrs. It counts as functional. The essentials:
(§2)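 Healthy Lewis rats dosed orally with test article as solution or suspension in vehicle, or vehicle alone. Blood drawn at 4 h and 24 h. Circulating lymphocyte percentage measured by hematology analyzer, expressed as reduction versus the vehicle group. Group average, n = 3–4.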

For data set [3], the system named is Rattus norvegicus. Put plainly: Reduction in circulating lymphocytes in Lewis rat at 1 mg/kg, po after 4 hrs. It counts as functional. The essentials:
as §2

Data set [4] addresses Sphingosine 1-phosphate receptor 1 (Homo sapiens, UniProt P21453). Kind of data set: Agonist activity at human S1P1 receptor expressed in CHO cell membranes assessed as stimulation of [35S]GTPgamma binding incubated for 45 mins by liquid scintillation counting method. The method in brief: (§3)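 Membranes from S1P1/CHO cells (S1P1) or EDG3-Ga15-bla HEK293T cells (S1P3), final protein […], with 3-fold compound dilutions. Buffer: 20 mM HEPES pH 7.5, 10 mM MgCl2, 150 mM NaCl, 1 mM EGTA, 1 mM DTT, GDP, 0.1% fatty acid free BSA, saponin. [35S]GTP 0.2 nM final. Room temperature, 45 min. Filtered, washed with water, dried 60 °C. EC50 taken at 50% of each compound's Ymax.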

For data set [5], the target named is Sphingosine 1-phosphate receptor 3 (Homo sapiens, UniProt Q99500). Put plainly: Agonist activity at human S1P3 receptor expressed in EDG3-Ga15-bla HEK293T cell membranes assessed as stimulation of [35S]GTPgamma binding incubated for 45 mins by liquid scintillation counting method. Details: species or system HEK-293T. The essentials: as §3
Sphingosine 1-phosphate receptor 3, sequence (Q99500 whole entry): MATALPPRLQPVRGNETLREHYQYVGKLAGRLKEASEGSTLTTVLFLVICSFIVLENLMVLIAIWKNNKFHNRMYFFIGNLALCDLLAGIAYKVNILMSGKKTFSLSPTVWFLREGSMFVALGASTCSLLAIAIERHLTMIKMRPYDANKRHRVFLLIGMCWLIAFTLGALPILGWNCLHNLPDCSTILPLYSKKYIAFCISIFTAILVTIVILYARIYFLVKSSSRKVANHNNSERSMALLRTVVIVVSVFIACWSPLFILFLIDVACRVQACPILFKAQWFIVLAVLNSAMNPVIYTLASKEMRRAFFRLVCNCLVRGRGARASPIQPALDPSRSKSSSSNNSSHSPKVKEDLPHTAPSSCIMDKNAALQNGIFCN
Data set [6] is described as follows: Plasma concentration Lewis rat at 1 mg/kg, po after 24 hrs. It counts as ADME, organism-based. The essentials: as §1
Data set [7] is described as follows: Selectivity index, ratio of EC50 for agonist activity at human S1P3 receptor expressed in EDG3-Ga15-bla HEK293T cell membranes to EC50 for agonist activity at human S1P1 receptor expressed in CHO cell membranes. In kind it is cell-based. The method in brief:
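S1P3/S1P1 ratio of GTPγ[35S] EC50s. Membranes from EDG3-Ga15-bla HEK293T (S1P3) or S1P1/CHO cells, […], 0.2 nM final [35S]GTP. HEPES pH 7.5 buffer with MgCl2, NaCl, EGTA, DTT, GDP, BSA and saponin. 45 min at room temperature, filtration read-out. Each EC50 taken at 50% of the compound's own Ymax.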

Sphingosine 1-phosphate receptor 1, sequence (P21453 whole entry): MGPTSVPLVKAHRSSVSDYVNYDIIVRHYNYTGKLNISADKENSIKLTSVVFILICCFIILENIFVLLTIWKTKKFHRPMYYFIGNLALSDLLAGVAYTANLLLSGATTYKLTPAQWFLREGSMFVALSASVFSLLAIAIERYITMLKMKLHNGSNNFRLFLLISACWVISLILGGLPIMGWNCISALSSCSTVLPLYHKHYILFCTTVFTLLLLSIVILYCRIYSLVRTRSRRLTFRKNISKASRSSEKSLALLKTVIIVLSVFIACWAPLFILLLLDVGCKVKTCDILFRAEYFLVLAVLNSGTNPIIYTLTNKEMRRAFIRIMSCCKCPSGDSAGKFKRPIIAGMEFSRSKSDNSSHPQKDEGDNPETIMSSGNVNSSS

For the molecule `O=C(O)C1CN(Cc2ccc(-c3noc(-c4onc(-c5ccccc5)c4C(F)(F)F)n3)cc2)C1`, the Ratio in the data set on Plasma stood at 3. The same molecule showed a concentration at 4 h in data set [1] of 2130 nM. In addition, the inhibition in vivo at 1 mg/kg in the data set with Rattus norvegicus [2] turned out to be 91%; in the data set on Rattus norvegicus [3], 78%.

Consider `CCCc1c(-c2ccccn2)noc1-c1nc(-c2ccc(CN3CC(C(=O)O)C3)cc2)no1`, for which the Ratio in the data set with Plasma was found to be 12. In addition, the EC50 worked out at 0.00021 µM in data set [4] and 0.63 µM in data set [5]. The concentration at 4 h in data set [1] was 318 nM. Also, the values for the inhibition in vivo at 1 mg/kg in the data set on Rattus norvegicus [2] and with Rattus norvegicus [3] were 85% and 82%, respectively. The concentration at 24 h in data set [6] was determined as 26 nM. In addition, the Ratio EC50 in data set [7] amounted to 3000.

Take `CCc1c(-c2nc(-c3ccc(CN4CC(C(=O)O)C4)cc3)no2)noc1-c1ccccn1`: the Ratio with Plasma stood at 15. In addition, the EC50 in data set [4] was 0.0034 µM. This molecule came in with a concentration at 4 h in data set [1] of 972 nM. In addition, the inhibition in vivo at 1 mg/kg came to 58% with Rattus norvegicus [2] and 84% in the data set with Rattus norvegicus [3]. This molecule had a concentration at 24 h in data set [6] of 64 nM. Further, in data set [7], the Ratio EC50 was determined as 550.

As to `CC(C)c1c(-c2nc(-c3ccc(CN4CC(C(=O)O)C4)cc3)no2)noc1-c1ccccn1`, the Ratio in the data set with Plasma is reported as 22. This molecule displayed a concentration at 4 h in data set [1] of 686 nM. Moreover, in data set [5], the EC50 was 8.2 µM. Moreover, the inhibition in vivo at 1 mg/kg was found to be 64% with Rattus norvegicus [2] and 84% in the data set on Rattus norvegicus [3]. The concentration at 24 h in data set [6] amounted to 31 nM. In addition, in data set [7], the Ratio EC50 turned out to be 8200.

Turning to `CCCc1c(-c2nc(-c3ccc(CN4CC(C(=O)O)C4)cc3)no2)noc1-c1ccccn1`, the Ratio in the data set on Plasma turned out to be 30. Further, the concentration at 4 h in data set [1] stood at 292 nM. For the same molecule, the results for the inhibition in vivo at 1 mg/kg in the data set with Rattus norvegicus [2] and with Rattus norvegicus [3] were 53% and 81%, respectively. Further, the concentration at 24 h in data set [6] was 9.9 nM. The Ratio EC50 in data set [7] stood at 2500.
